Screening data: PubChem, Sanford-Burnham Center for Chemical Genomics
APJ antag = APJ receptor antagonism. P35414. CHO-K1 APJ beta-arrestin complementation, luminescence. inhibition, % at 20 µM. 330,000 compounds, 0.32% hits;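 active means inhibition above about 40% at 20 µM, limit read from the data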;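 further: cells challenged with 10 nM apelin-13 agonist together with compound; plate controls were apelin-13 plus DMSO wells for no effect and DMSO wells lacking apelin-13 for full effect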
CXCR6 block = inhibitors of human CXCR6 receptor; O00574; 360,000 compounds, 0.36% hits; CHO-K1 PathHunter CXCR6 beta-arrestin, luminescence; inhibition, % at 20 µM; in the data active means inhibition above about 34%, passing the limit was not always enough;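 further: antagonist mode with CXCL16 agonist at 10 nM final; 0% = 10 nM CXCL16 with DMSO and 100% = unstimulated wells without agonist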
Target sequence (O00574 whole entry, looked up): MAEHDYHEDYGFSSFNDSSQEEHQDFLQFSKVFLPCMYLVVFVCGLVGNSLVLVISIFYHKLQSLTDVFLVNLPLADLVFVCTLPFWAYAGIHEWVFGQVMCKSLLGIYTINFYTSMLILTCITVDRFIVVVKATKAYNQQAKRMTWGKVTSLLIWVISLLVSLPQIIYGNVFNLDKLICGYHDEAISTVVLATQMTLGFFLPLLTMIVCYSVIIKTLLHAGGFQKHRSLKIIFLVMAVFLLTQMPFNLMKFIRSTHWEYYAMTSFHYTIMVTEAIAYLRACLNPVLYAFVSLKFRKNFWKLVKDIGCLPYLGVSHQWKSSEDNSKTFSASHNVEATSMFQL
CCR6 antag = blocks CCL20-driven beta-arrestin recruitment at human CCR6. P51684. CHO-K1 CCR6 PathHunter beta-arrestin, luminescence, CCL20-stimulated. inhibition, % at 20 µM. 340,000 compounds, 0.49% hits;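 active means compounds whose inhibition of the agonist-driven luminescence signal at 20 µM reaches about 50%, limit read from the data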;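 further: cells stimulated with CCL20 at 14 nM final; plate controls were DMSO with CCL20 for no effect and DMSO without agonist for full effect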
APJ ag = activates the human apelin receptor APJ | P35414 | CHO-K1 APJ PathHunter beta-arrestin, luminescence; 0% DMSO wells, 100% apelin | activation, % at 20 µM | 330,000 compounds, 0.11% hits;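 active means activation more than six SD over the plate average, tested at 20 µM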;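 further: 0% = DMSO alone and 100% = apelin-13 at 10 nM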
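assay system = CHO-K1 APJ beta-arrestin complementation cell line | input = cell density 1000 per well | dosing = compound 20 µM once, DMSO 1% | timing = compound 90 min 25 °C, reagent 1 h | measured by = luminescence from split beta-galactosidase complementation, Galacton Star/Emerald II substrate | read-out basis = APJ agonist activity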
EBI2 antag = EBI2 (human) antagonism | EBI2 beta-arrestin recruitment, luminescence, 7a,25-OHC stimulated | inhibition, % at 5 µM | 360,000 compounds, 0.81% hits | P32249 | AID 651636; in the data active means inhibition above about 38%;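 further: enzyme fragment complementation signal reports receptor beta-arrestin coupling in cells; 0% = agonist plus DMSO wells and 100% = wells without agonist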
EBI2 conf = EBI2 (human) antagonism, single concentration confirmation | EBI2 beta-arrestin luminescence, 7a,25-OHC antagonism | inhibition, % at 5 µM | 2,400 compounds, 29% hits | shares compounds with EBI2 antag;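 active means inhibition of at least 50%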
EBI2 ag = activates EBI2, counter-screen for EBI2 antagonists; shares compounds with EBI2 antag; EBI2-expressing cells, agonist mode, luminescence, 60 min; 0% vehicle, 100% 7α,25-dihydroxycholesterol control; activation, % at 5 µM; 2,400 tested, under 10 active; AID 652000;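 active means activation of at least 50%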
bGal counter = counter-screen for EBI2 antagonists: E. coli beta-galactosidase inhibition; shares compounds with EBI2 antag; purified beta-galactosidase, luminescent Galacton Star, 15 min; inhibition, % at 5 µM; 2,400 compounds, 1% hits;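 active means replicate-average signal at least 3 plate SD below neutral wells, shown as high inhibition, flagging enzyme-inhibiting false positives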;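 further: 0% = DMSO wells with enzyme and 100% = wells lacking enzyme; higher means stronger loss of beta-gal luminescence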
* marks the source's active call; other numbers are inactive results. A selection: hits, their analogues and other compounds. The true share with any hit is near 1.5%.

Results for COCCOC(=O)C(C#N)c1nc2ccccc2nc1N1CCN(Cc2ccccc2)CC1 (stereo not drawn) ?
APJ antag: 9; CXCR6 block: 14; CCR6 antag: 36; APJ ag: -4; EBI2 antag: 29

What do the screens show for `CN(C)C(CNC(=O)C1CCN(C(=O)/C=C/c2ccccc2)CC1)c1ccccc1` (stereo not drawn)?
APJ antag: 18; CXCR6 block: -4; CCR6 antag: 14; APJ ag: 1; EBI2 antag: 72*; EBI2 conf: 42; EBI2 ag: 1; bGal counter: 3

What do the screens show for `CC1=Nc2ccccc2N=C(N)C1c1ccccc1` (stereo not drawn)?
APJ antag: -4; CXCR6 block: -3; CCR6 antag: 6; APJ ag: 1; EBI2 antag: -7

What do the screens show for `COc1ccc(OCC(O)Cn2c(=N)n(Cc3ccccc3)c3ccccc32)cc1` (stereo not drawn)?
APJ antag: 4; CXCR6 block: -6; CCR6 antag: 12; APJ ag: 1; EBI2 antag: -3

What do the screens show for `C(=N\N(c1ccccc1)c1ccccc1)/c1ccc(N2CCOCC2)s1`?
APJ antag: 1; CXCR6 block: 4; CCR6 antag: 14; APJ ag: -6; EBI2 antag: 56*; EBI2 conf: 20; EBI2 ag: 2; bGal counter: 4

What do the screens show for `O=C(CSc1nnc(SCc2ccccc2)s1)N/N=C/C=C\c1ccco1`?
APJ antag: 10; CXCR6 block: 0; CCR6 antag: 32; APJ ag: -4; EBI2 antag: 12

What do the screens show for `Clc1ccccc1N1CCN(Cc2c[nH]c3ccccc23)CC1`?
APJ antag: -27; CXCR6 block: -6; CCR6 antag: 3; APJ ag: 6; EBI2 antag: 4

What do the screens show for `CN(c1ccccc1)c1nc(N2CCCC2)nc(-n2ccnc2)n1`?
APJ antag: 22; CXCR6 block: 9; CCR6 antag: 22; APJ ag: -1; EBI2 antag: 32

How did Cc1cc(C2(c3ccc(O)c(C)c3)C(=O)Nc3ccccc32)ccc1O do in these assays?
APJ antag: 8; CXCR6 block: 5; CCR6 antag: -9; APJ ag: -1; EBI2 antag: 67*; EBI2 conf: 37; EBI2 ag: -1; bGal counter: -12

What do the screens show for `NC(=O)c1cccc(-c2cnc3c(Nc4cccc(OC(F)(F)C(F)F)c4)nccn23)c1`?
CXCR6 block: -7; EBI2 antag: 45*; EBI2 conf: 42; EBI2 ag: -2; bGal counter: -9

What do the screens show for `CCOc1ccc(NC(=S)NC(C)C(c2ccccc2)N2CCN(C)CC2)cc1` (stereo not drawn)?
APJ antag: 22; CXCR6 block: 0; CCR6 antag: 17; APJ ag: -2; EBI2 antag: -3

Results for COc1cccc(N2CCN(C(=O)c3ccc4ccccc4c3)CC2)c1 ?
APJ antag: -4; CXCR6 block: -19; CCR6 antag: 4; APJ ag: -5; EBI2 antag: 62*; EBI2 conf: 42; EBI2 ag: 1; bGal counter: 5

How did COCCOC(=O)c1c(NC(=O)CNC2CCCc3ccccc32)sc(C(N)=O)c1C (stereo not drawn) do in these assays?
APJ antag: -25; CXCR6 block: 5; CCR6 antag: 10; APJ ag: -1; EBI2 antag: 82*; EBI2 conf: 42; EBI2 ag: -2; bGal counter: -6

Results for COc1ccc(C2=CC(=O)CC(c3ccc(OC)cc3)C2)cc1 (stereo not drawn) ?
APJ antag: 11; CXCR6 block: -1; CCR6 antag: 24; APJ ag: -4; EBI2 antag: 51*; EBI2 conf: 29; EBI2 ag: -2; bGal counter: -13

Results for CC(C)(C)OC(=O)N1CCN(c2ccc(CNC(=O)c3ccc(Cl)cc3)cc2)CC1 ?
APJ antag: -8; CXCR6 block: -2; CCR6 antag: -1; APJ ag: -3; EBI2 antag: 59*; EBI2 conf: 15; EBI2 ag: 2; bGal counter: 4

What do the screens show for `c1ccc2c(c1)CNc1ccccc1-2`?
CXCR6 block: 5; CCR6 antag: 6; EBI2 antag: -3

How did Cc1cc(C)cc(NC(=O)Nc2ccc3c(c2)N(C)C(=O)CS3)c1 do in these assays?
APJ antag: 2; CXCR6 block: -12; CCR6 antag: -21; APJ ag: 1; EBI2 antag: 38*; EBI2 conf: 48; EBI2 ag: -1; bGal counter: -19

Results for COc1ccc(C(=O)N2CCC(O)(c3ccc(F)cc3)CC2)cc1OC ?
APJ antag: 2; CXCR6 block: -5; CCR6 antag: 15; APJ ag: 1; EBI2 antag: 20

Results for Clc1ccc(Nc2ccc(NCc3ccccc3)nn2)cc1 ?
APJ antag: -2; CXCR6 block: -4; CCR6 antag: 0; APJ ag: -1; EBI2 antag: 63*; EBI2 conf: 45; EBI2 ag: -1; bGal counter: -8

Results for Cc1ccc(NC(=O)c2ccc(CSc3ccccn3)cc2)cc1 ?
APJ antag: -3; CXCR6 block: 0; CCR6 antag: 2; APJ ag: -5; EBI2 antag: 46*; EBI2 conf: 31; EBI2 ag: -1; bGal counter: -14

Results for CCn1c(C(=O)OC)cc2c1ccn2-c1ccc(F)cc1 ?
APJ antag: 18; CXCR6 block: 5; CCR6 antag: 16; APJ ag: -4; EBI2 antag: 46*; EBI2 conf: 20; EBI2 ag: -1; bGal counter: -8

Results for Cc1ccc(-n2nnnc2-c2ccccc2Br)cc1 ?
APJ antag: -5; CXCR6 block: 2; CCR6 antag: -1; APJ ag: 0; EBI2 antag: 38*; EBI2 conf: 45; EBI2 ag: -2; bGal counter: -17

How did CCOC(=O)CN(C(=O)CSc1nnc(CNc2ccc(F)cc2)o1)c1ccccc1 do in these assays?
APJ antag: 8; CXCR6 block: 4; CCR6 antag: 10; APJ ag: 5; EBI2 antag: 43*; EBI2 conf: 24; EBI2 ag: 2; bGal counter: 2
